Values after ≈ are worked out from the molar mass of the structure shown. Active and inactive are the calls of the source. The calls are words filed in the database; no cut-off is given here.

The subject of assay [1] is Escherichia coli. Kind of assay: Antibacterial activity against Escherichia coli MG1655 harboring plasmid pBR322 carrying blaTEM-1 and tetA(C) genes grown as planktonic cells after 24 hrs by agar dilution method. The conditions noted are these: K-12 substr. MG1655, 24 h. For orientation: In agar dilution, organisms are placed on agar that contains the substance at set levels.

Assay [2] relates to Escherichia coli. Kind of assay: Antibacterial activity against Escherichia coli MG1655 grown as biofilms harboring plasmid pBR322 carrying blaTEM-1 and tetA(C) genes after 24 hrs by agar dilution method. The class given is functional. In outline: (§1)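 Biofilm MIC: cultures diluted to OD600 0.1 in LB, grown in PVC 96-well plates 24 h at 37°C without shaking; antibiotic added directly without washing as 10-fold dilutions, then 24 h more.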

Assay [3] relates to Escherichia coli. Kind of assay: Antibacterial activity against Escherichia coli MG1655 harboring grown as biofilms plasmid pBR322 carrying blaTEM-1 and tetA(C) genes assessed as decrease in bacterial biofilms formation at 5 ug/ml by GFP assay. The conditions noted are these: K-12 substr. MG1655. The format is functional.
Assay [4] relates to Escherichia coli. Kind of assay: Antibacterial activity against Escherichia coli OCL62 grown as biofilms harboring plasmid pBR322 carrying blaTEM-1 and tetA(C) genes after 24 hrs by crystal violet staining method. The conditions noted are these: OCL62, 24 h.
Assay [5] relates to Escherichia coli. Kind of assay: Antibacterial activity against Escherichia coli MG1655 grown as biofilms after 24 hrs by agar dilution method. The class given is functional. The conditions noted are these: K-12 substr. MG1655, 24 h. In outline: as §1
For assay [6], the system named is Escherichia coli. Kind of assay: Antibacterial activity against Escherichia coli OCL62 harboring plasmid pBR322 carrying blaTEM-1 and tetA(C) genes grown as planktonic cells after 24 hrs by broth microdilution method. The following applies: OCL62, 24 h. A general note: Dilution methods test growth across graded concentrations, often in twofold steps.
Assay [7] has as its system Escherichia coli. Kind of assay: Antibacterial activity against Escherichia coli MG1655 grown as planktonic cells after 24 hrs by agar dilution method. The format is functional. The following applies: K-12 substr. MG1655, 24 h.
Assay [8] has as its system Escherichia coli. Kind of assay: Antibacterial activity against Escherichia coli MG1655 grown as biofilms assessed as inhibition of bacterial biofilms formation at 5 to 500 ug/ml. The format is functional. The conditions noted are these: K-12 substr. MG1655. The gist of the method: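 MG1655 biofilms grown in LB in PVC 96-well plates from early-stationary cultures diluted to OD600 0.1, static 24 h at 37°C. Antibiotic added unwashed as 10-fold dilutions (0.0000005–500 μg/ml) for another 24 h.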

Assay [9] relates to Escherichia coli. Kind of assay: Antibacterial activity against Escherichia coli MG1655 grown as planktonic cells harboring plasmid pBR322 carrying blaTEM-1 and tetA(C) genes assessed as reduction in bacterial biofilms formation. The class given is functional. The following applies: K-12 substr. MG1655.
Assay [10] has as its system Escherichia coli. Kind of assay: Antibacterial activity against Escherichia coli OCL62 grown as biofilms after 24 hrs by agar dilution method. The format is functional. The conditions noted are these: OCL62, 24 h. In outline: as §1
In assay [11] the test system is Escherichia coli. Kind of assay: Antibacterial activity against Escherichia coli MG1655 grown as biofilms harboring plasmid pBR322 carrying blaTEM-1 and tetA(C) genes assessed as reduction in bacterial biofilms formation. The class given is functional. The following applies: K-12 substr. MG1655. The gist of the method:
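Biofilms grown in LB on PVC 96-well plates (inoculum OD600 0.1, 24 h, 37°C, static), then antibiotic added as 10-fold dilutions for 24 h. Eight replicates per condition, four independent experiments.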

Assay [12] deals with Escherichia coli. Kind of assay: Antibacterial activity against Escherichia coli OCL62 grown as planktonic cells after 24 hrs by agar dilution method. The class given is functional. The following applies: OCL62, 24 h.

As to `CC[C@H]1OC(=O)[C@H](C)[C@@H](O[C@H]2C[C@@](C)(OC)[C@@H](O)[C@H](C)O2)[C@H](C)[C@@H](O[C@@H]2O[C@H](C)C[C@H](N(C)C)[C@H]2O)[C@](C)(O)C[C@@H](C)C(=O)[C@H](C)[C@@H](O)[C@]1(C)O` [ERYTHROMYCIN], the MIC in assay [1] was 0.5 µg/mL (≈ 0.681 µM); in assay [2] (K-12 substr. MG1655, 24 h) it was 5 µg/mL (≈ 6.81 µM).

For `NC[C@H]1O[C@H](O[C@H]2[C@H](O)[C@@H](O[C@H]3O[C@H](CO)[C@@H](O)[C@H](N)[C@H]3O)[C@H](N)C[C@@H]2N)[C@H](O)[C@@H](O)[C@@H]1O` [KANAMYCIN], in assay [2] (K-12 substr. MG1655, 24 h), the MIC was 0.5 µg/mL (≈ 1.03 µM).

Take `O=C(N[C@H](CO)[C@H](O)c1ccc([N+](=O)[O-])cc1)C(Cl)Cl` [CHLORAMPHENICOL]: the MIC in [1] stood at 0.5 µg/mL (≈ 1.55 µM); in [2] (K-12 substr. MG1655, 24 h) it was 5 µg/mL (≈ 15.5 µM).

`CC1(C)S[C@@H]2[C@H](NC(=O)[C@H](N)c3ccccc3)C(=O)N2[C@H]1C(=O)O` [AMPICILLIN]: the inhibition entry in [3] and in [11] was “Active” throughout. The MIC is 500 µg/mL (≈ 1430 µM) in [1]; 50 µg/mL (≈ 143 µM) in assay [4]; 5 µg/mL (≈ 14.3 µM) in assay [5]; 5 µg/mL (≈ 14.3 µM) in assay [6]; 0.5 µg/mL (≈ 1.43 µM) in [7]; 5 µg/mL (≈ 14.3 µM) in [10]. Also, the MIC in assay [12] was 5 µg/mL (≈ 14.3 µM); in assay [2] (K-12 substr. MG1655, 24 h) it was 5 µg/mL (≈ 14.3 µM). Further, in assay [8], the outcome was Active. Besides, the inhibition entry in [9] was “inactive”.

With `CC1(C)S[C@@H]2[C@H](NC(=O)Cc3ccccc3)C(=O)N2[C@H]1C(=O)O` [PENICILLIN G], the MIC in [1] worked out at 5 µg/mL (≈ 15 µM); in assay [2] (K-12 substr. MG1655, 24 h), 0.5 µg/mL (≈ 1.5 µM).

GENTAMICIN came in with an MIC in assay [2] (K-12 substr. MG1655) of 0.005 µg/mL.

With `CN(C)[C@@H]1C(O)=C(C(N)=O)C(=O)[C@@]2(O)C(O)=C3C(=O)c4c(O)cccc4[C@@](C)(O)[C@H]3C[C@@H]12` [TETRACYCLINE], in assay [3], the inhibition result is “Active”. Also, the MIC was 500 µg/mL (≈ 1130 µM) in assay [1]; 500 µg/mL (≈ 1130 µM) in assay [5]; 0.5 µg/mL (≈ 1.13 µM) in assay [7]; greater than 500 µg/mL in [2] (K-12 substr. MG1655, 24 h). The result in [8] was Active.

Values taken from ChEMBL document CHEMBL1671674, “Induction of multidrug resistance mechanism in Escherichia coli biofilms by interplay between tetracycline and ampicillin resistance genes” (2009).
